According to ChEMBL document CHEMBL1221173, “Dynamic imaging of protease activity with fluorescently quenched activity-based probes” (Nat Chem Biol, 2005):
The source made the active and inactive calls. The calls are words filed in the database; no cut-off is given here.

Tests used:
[1] = biological target: Procathepsin L (Homo sapiens) (UniProt P07711); assay: Inhibition of human cathepsin L using Z-FR-AMC substrate assessed as inhibition association constant by fluorimetric assay
Outline: (§1)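 Cathepsin B or L (1 nM final) with inhibitor at 10–2,000 nM plus 10 µM substrate (Z-RR-AMC for B, Km 114 µM; Z-FR-AMC for L, Km 7.1 µM), 3.5% DMSO. AMC fluorescence (Ex 370/Em 460 nm) read continuously for 30 min. k_app from inhibition curves converted to k_ass = k_app(1+[S]/K_M).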

Cathepsin B (Bos taurus) [2] = biological target: Cathepsin B (Bos taurus) (UniProt P07688); assay: Inhibition of bovine cathepsin B using Z-RR-AMC substrate assessed as inhibition association constant by fluorimetric assay; outline: as §1
[3] = biological target: Procathepsin L (Homo sapiens) (UniProt P07711); assay: Binding affinity to human recombinant cathepsin L assessed as protein labeling at 0.1 to 10 uM after 30 mins using SDS-PAGE and Typhoon laser flatbed canning method
Outline: (§2)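 Recombinant enzyme (cathepsin B, bovine, 0.4 µg; cathepsin L, human, 0.7 µg) in pH 5.5 acetate buffer (50 mM acetate, 2 mM DTT, 5 mM MgCl₂). Optional 30 min pretreatment at 25 °C with general papain-family inhibitor JPM-OEt (25 µM), or DMSO. Probe at increasing concentrations for 30 min. Stopped with SDS sample buffer, SDS-PAGE, gel fluorescence scanned.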

Cathepsin B (Bos taurus) [4] = biological target: Cathepsin B (Bos taurus) (UniProt P07688); assay: Binding affinity to bovine recombinant cathepsin B assessed as protein labeling at 0.1 to 10 uM after 30 mins using SDS-PAGE and Typhoon laser flatbed canning method; outline: as §2
[5] = biological target: Cathepsin S (Homo sapiens) (UniProt P25774); assay: Binding affinity to recombinant cathepsin S assessed as protein labeling at 0.1 to 10 uM after 30 mins using SDS-PAGE and Typhoon laser flatbed canning method
Chain of Cathepsin S (Homo sapiens) (P25774 115-331 limits assumed): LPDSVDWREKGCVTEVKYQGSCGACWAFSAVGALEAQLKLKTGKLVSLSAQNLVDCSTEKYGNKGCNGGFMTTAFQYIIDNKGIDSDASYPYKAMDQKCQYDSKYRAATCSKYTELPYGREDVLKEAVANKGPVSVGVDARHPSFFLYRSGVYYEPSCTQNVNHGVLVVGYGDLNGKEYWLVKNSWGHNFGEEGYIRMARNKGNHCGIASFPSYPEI

[6] = biological target: Cathepsin B (Mus musculus) (UniProt P10605); assay: Binding affinity to cathepsin B in mouse NIH/3T3 cells assessed as protein labeling at 1 uM after 30 mins using SDS-PAGE and Typhoon laser flatbed canning method; assay type: cell-based; details: NIH3T3
Chain of Cathepsin B (Mus musculus) (P10605 80-333 limits assumed): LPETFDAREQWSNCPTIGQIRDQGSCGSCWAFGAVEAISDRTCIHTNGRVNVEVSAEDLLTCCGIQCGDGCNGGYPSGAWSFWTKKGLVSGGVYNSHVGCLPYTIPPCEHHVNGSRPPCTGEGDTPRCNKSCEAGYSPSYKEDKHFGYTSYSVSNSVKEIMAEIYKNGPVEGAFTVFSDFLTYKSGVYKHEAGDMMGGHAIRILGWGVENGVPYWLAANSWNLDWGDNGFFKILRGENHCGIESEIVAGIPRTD
Outline: (§3)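 NIH-3T3 monolayers seeded one day before. Pretreated 1 h with JPM-OEt (50 µM) or 0.1% DMSO, then probe added to medium at pH 7.4 (final DMSO 0.2%) for the indicated times. Cells PBS-washed and lysed in SDS sample buffer, then boiled. Equal protein run on 12% SDS-PAGE, gel scanned at Ex/Em 532/580 nm.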

[7] = biological target: T1, Procathepsin L (Mus musculus) (UniProt P06797); assay: Binding affinity to cathepsin L in mouse NIH/3T3 cells assessed as protein labeling at 1 uM after 30 mins using SDS-PAGE and Typhoon laser flatbed canning method; assay type: cell-based; details: NIH3T3; outline: as §3
T1 sequence (whole entry): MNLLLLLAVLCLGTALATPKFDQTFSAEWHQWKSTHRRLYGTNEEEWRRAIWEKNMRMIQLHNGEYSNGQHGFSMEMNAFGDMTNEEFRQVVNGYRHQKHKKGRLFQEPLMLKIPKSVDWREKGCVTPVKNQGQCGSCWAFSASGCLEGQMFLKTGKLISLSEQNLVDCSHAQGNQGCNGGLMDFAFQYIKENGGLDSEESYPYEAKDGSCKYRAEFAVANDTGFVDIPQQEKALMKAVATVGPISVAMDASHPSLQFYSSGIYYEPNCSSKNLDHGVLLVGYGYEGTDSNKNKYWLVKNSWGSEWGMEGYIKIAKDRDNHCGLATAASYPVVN

[8] = Cytotoxicity against mouse NIH/3T3 cells; assay type: cell-based; details: nih3t3
[9] = biological target: Cathepsin B (Mus musculus) (UniProt P10605); assay: Binding affinity to cathepsin B in mouse NIH/3T3 cells monolayers assessed as protein labeling at 1 uM after 4 to 5 hrs by fluorescence microscopy; assay type: cell-based; details: NIH3T3
Outline: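 Live NIH-3T3 cells on glass coverslips, pretreated 1 h with JPM-OEt (50 µM) or 0.1% DMSO. Probe (1 µM) added to growth medium, pH 7.4, for 4–5 h. Moved to phenol red-free medium with LysoTracker (50 nM final) for lysosome co-localization, then imaged by inverted fluorescence microscopy. Some cells first washed 3 h in medium with JPM-OEt or DMSO.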

[10] = biological target: Cathepsin B (Homo sapiens) (UniProt P07858); assay: Binding affinity to cathepsin B in 8 day old human MCF10A cells grown on reconstituted basement membrane assessed as protein labeling exposed to 1 uM for 3 hrs followed by washing overnight with growth media by confocal fluorescence microscopy; assay type: cell-based; details: MCF-10A
Outline: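 Day 8 three-dimensional MCF-10A cultures on reconstituted basement membrane, grown without probe. Treated with 1 µM probe for 3 h in assay medium (2% horse serum, 5 ng/ml EGF), washed overnight, then cold-methanol fixed. Immunostained overnight at 4 °C with rabbit anti-human cathepsin B, then secondary antibody and DAPI. Imaged by confocal microscopy.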

[11] = Binding affinity to recombinant cathepsin X assessed as protein labeling at 0.1 to 10 uM after 30 mins using SDS-PAGE and Typhoon laser flatbed canning method
[12] = biological target: Procathepsin L (Homo sapiens) (UniProt P07711); assay: Binding affinity to cathepsin L in human MCF10A cells grown on reconstituted basement membrane exposed to 1 uM compounds assessed as protein labeling after 3 days by confocal fluorescence microscopy; details: MCF-10A
[13] = biological target: Cathepsin B (Homo sapiens) (UniProt P07858); assay: Binding affinity to cathepsin B in human MCF10A cells grown on reconstituted basement membrane exposed to 1 uM compounds assessed as protein labeling after 3 days by confocal fluorescence microscopy; details: MCF-10A

Chain of Procathepsin L (Homo sapiens) (P07711 114-333 limits assumed): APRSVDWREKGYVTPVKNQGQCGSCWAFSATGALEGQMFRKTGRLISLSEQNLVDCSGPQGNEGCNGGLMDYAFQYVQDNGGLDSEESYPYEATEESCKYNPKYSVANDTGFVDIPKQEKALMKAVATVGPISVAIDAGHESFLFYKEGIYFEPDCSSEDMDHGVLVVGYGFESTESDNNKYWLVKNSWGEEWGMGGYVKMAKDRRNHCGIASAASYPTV

INH [1]	INH (Cathepsin B (Bos taurus) [2])	Activity [3]	Activity (Cathepsin B (Bos taurus) [4])	Activity [5]	Activity [6]	Activity [7]	Activity [9]	Activity [10]	Activity [11]	Activity [12]	Activity [13]	Compound	Activity [8]
296000 M⁻¹ s⁻¹	38500 M⁻¹ s⁻¹	–	–	–	–	–	–	–	–	–	–	COc1ccc(-c2ccc3n2[B-](F)(F)[N+]2=C(C)C(CCC(=O)NCCCCCC(=O)NCCCC[C@@H](NC(=O)[C@H](N)Cc4ccccc4)C(=O)COC(=O)c4c(C)cccc4C)=C(C)C2=C3)cc1	–
2580 M⁻¹ s⁻¹	1260 M⁻¹ s⁻¹	Active	Active	Active	Active	Active	Active	Active	Active	Active	Active	COc1ccc(-c2ccc3n2[B-](F)(F)[N+]2=C(C)C(CCC(=O)NCCCCCC(=O)NCCCC[C@@H](NC(=O)[C@@H](Cc4ccccc4)NC(=O)OCc4ccccc4)C(=O)COC(=O)c4c(C)cccc4C)=C(C)C2=C3)cc1	Non-toxic
1180 M⁻¹ s⁻¹	212 M⁻¹ s⁻¹	–	–	–	–	–	–	–	–	–	–	COc1ccc(-c2ccc3n2[B-](F)(F)[N+]2=C(C)C(CCC(=O)NCCCCCC(=O)NCCCC[C@@H](NC(=O)[C@@H](Cc4ccccc4)NC(=O)OC(C)(C)C)C(=O)COC(=O)c4c(C)cccc4C)=C(C)C2=C3)cc1	–
7000 M⁻¹ s⁻¹	275 M⁻¹ s⁻¹	Active	Active	Active	inactive	Active	Active	–	Active	Active	Active	COc1ccc(-c2ccc3n2[B-](F)(F)[N+]2=C(C)C(CCC(=O)NCCCCCC(=O)NCCCC[C@@H](NC(=O)[C@@H](Cc4ccccc4)NC(=O)OCc4ccccc4)C(=O)COC(=O)CNC(=O)C4CCN(S(=O)(=O)c5ccccc5-c5c6cc/c(=[N+](/C)c7ccccc7)cc-6oc6cc(Nc7ccccc7)ccc56)CC4)=C(C)C2=C3)cc1	Non-toxic
